Reference: ChEMBL document CHEMBL4513216, “Probing the Open Global Health Chemical Diversity Library for Multistage-Active Starting Points for Next-Generation Antimalarials” (ACS Infect Dis, 2020)

Test: Toxicity liver stage against HepG2, at 10uM
Assay type: cell-based
Parameters: test concentration 10 uM, cell line HepG2-A16-CD81EGFP
Conditions: human, HepG2-A16-CD81EGFP cells; read-out: INHIBITION
Summary of the method: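 Uninfected HepG2-A16-CD81EGFP cells, 3 × 10^3 per well, 1536-well, plated on prespotted compound at 10 μM final, parasite-free screening media added to match infected plates; puromycin 10 μM positive, DMSO 0.5% negative; run in parallel with 48 h PbLuc assay at 37 °C, 5% CO2; viability by CellTiter-Glo luminescence, normalized to controls.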

SMILES | cytotoxicity at 10 µM
Cc1nc(N2CCN(C)CC2)ncc1C(=O)N1CCCCCC1 | -3.48%
COc1ccc2c(c1)CN(Cc1ccco1)C(=O)CCN2CC(C)(C)O | -7.08%
CN(C)c1ncc(NS(=O)(=O)c2ccc(OC(F)(F)F)cc2)cn1 | 11.9%
Cc1cccc(C(=O)N2CCN(c3ccc(-n4cccc4)nn3)CC2)c1 | 67.1%
CNC(=O)[C@@H]1COC[C@H]2CN(C(=O)c3ccc(C)c(C)c3)C[C@H]21 | 11.6%
COc1ccc2c(c1)OC1(CCN(Cc3ccc(F)cc3)CC1)CC2=O | 9.09%
Cn1nc(C(=O)N2CCOCC2)cc1C(=O)Nc1c(Cl)cccc1Cl | 12%
CCC(C)(C)n1nnnc1C(c1cccs1)N1CCc2ccccc2C1 (stereo unspecified) | 0.237%
CN(C)c1ccc(C(=O)N2CCC(c3cc4cnccc4[nH]3)CC2)cc1 | 1.12%
CCOCCCNCc1cc2c(C)cc(C)cc2n2c(=O)n(C)nc12 | -4%
Cc1cc(C(=O)N2CCCC2c2nc(O)cc(C(C)C)n2)on1 (stereo unspecified) | -3.42%
CC(C)N1CCCC(Cc2cncc(Br)c2)CC1 (stereo unspecified) | -7.5%
CNc1cncc(C2CCCN2Cc2ccn(C)n2)n1 (stereo unspecified) | -6.88%
Cc1ccc(C(=O)N2CCC(O)(CN3CCc4ccccc4C3)C2)s1 (stereo unspecified) | -1.61%
CN(c1ccncn1)C1CC2(CCN(C(=O)Cc3cccs3)C2)C1 (stereo unspecified) | -5.97%
CC(Sc1nncn1C)C(=O)NCCCOc1ccc(F)cc1 (stereo unspecified) | -49.2%
CC1CCCCN1C(=O)CCc1nnc(-c2ccccc2)o1 (stereo unspecified) | -4.65%
CCN(Cc1cccc2c1OCCO2)C(=O)NC(C)(C)C | -20.9%
COCC1CCN(C(=O)c2cc(O)nc(CC(C)C)c2)CC1 | -2.7%
Cc1nc(CN(C)c2nccc(N(C)C)n2)cs1 | -9.86%
O=C(c1ccccn1)N1CCN(C(c2ccccc2)C(F)(F)F)CC1 (stereo unspecified) | -8.18%
Clc1ccc2c(c1)C=C(CNC1CCc3ncnn3C1)CO2 (stereo unspecified) | -1.19%
CC1CN(C(=O)c2cnn(-c3ccccn3)c2C(C)C)CC(C)(C)O1 (stereo unspecified) | -3.09%

SMILES | cytotoxicity at 10 µM
CCC(CNC(=O)CNC(C)=O)Oc1cccc(F)c1 (stereo unspecified) | -43.6%
CCc1noc(C(C)N(C)Cc2cc(Br)ccc2OC)n1 (stereo unspecified) | -5.04%
COc1ccc(C)c(NC(=O)NCc2ncnn2C)c1 | -4.27%
Cc1noc(C(C)N2CCN(c3ncnc4ccccc34)CC2)n1 (stereo unspecified) | 17.7%
Cc1ccc(C(=O)N2CCOC3(CCCC3)C2)c(=O)[nH]1 | 7.87%
COc1cc(C2(C(=O)NC3CCN(C4CC4)CC3)CC2)ccc1C | 5.16%
N#Cc1ccc(CNC2CCN(CCc3ccncc3)CC2)cc1 | -5.03%
CC(=O)Nc1nc(CN(C)CC2CCCN2c2cccnn2)cs1 (stereo unspecified) | 15.1%
CC(C)CNC(=O)c1cc(Br)c2c(c1)OCCO2 | 6.7%
CCc1cnc(CN(C)C(=O)Nc2cnn(CC3CCCO3)c2)s1 (stereo unspecified) | 4.03%
CCCS(=O)(=O)CCSc1cccc(C#N)c1 | -3.85%
CC(CNC(=O)c1ccc(Cl)cc1F)N1CCCC1 (stereo unspecified) | -3.85%
Cc1ccc(S(=O)(=O)NCCCN2CCC(O)CC2)cc1Cl | 8.68%
O=C(CCCOc1ccccc1F)NCCCC(=O)Nc1cn[nH]c1 | -11.1%
CC(=O)N1CCCN(C(=O)c2cnc(OC(C)C)c(Cl)c2)CC1 | 6.02%
Cc1cc(C)n(CC2CCCN2C(=O)c2ccc3c(c2)COC3)n1 (stereo unspecified) | 1.85%
Cc1ccc(NS(=O)(=O)c2cnn(Cc3ccccc3)c2)c(C(=O)O)c1 | -2.41%
Cn1cc(C(O)CNC(=O)c2ccc(F)cc2Cl)cn1 (stereo unspecified) | 0.055%
CC(C)c1nc2n(n1)CC(NCC(=O)NCCC1=CCCCC1)CC2 (stereo unspecified) | -4.76%
CCn1cc(NC(=O)c2cccc(OCC(F)(F)F)n2)cn1 | -9.43%
NC(=O)CCN(C(=O)c1cccc2c1OCO2)c1ccccc1 | -16.5%
CCOc1ccc(C#N)cc1NCc1cc(C)on1 | -60.8%
CN(Cc1ccc2c(c1)OCCO2)Cc1nnnn1-c1ccccc1 | 20.5%

SMILES | cytotoxicity at 10 µM
CC(c1ccccc1)N(C)C(=O)CN1CCCc2cccc(F)c21 (stereo unspecified) | 22.5%
CC(=O)c1ccc(S(=O)(=O)N2CCCC2CN2CCCC2)cc1 (stereo unspecified) | -1.35%
COc1ccccc1C1(CNCc2cccc(O)c2)CCOCC1 | 9.18%
CC(CNC(=O)c1c[nH]nn1)Oc1ccc(Cl)cc1 (stereo unspecified) | 9.27%
CC(NCCCc1cnn(C)c1)c1ccc(Cl)s1 (stereo unspecified) | 5.29%
Cc1nnc(SCCC(=O)N(C)Cc2ccc(F)cc2Cl)[nH]1 | 11.4%
CC(C)(C)c1nc(NS(=O)(=O)c2ccc(F)cc2)no1 | 4.71%
CCN1CCN(C(=O)NC(C)c2noc(-c3ccccc3)n2)CC1 (stereo unspecified) | -15.5%
COCC(NC(=O)c1ccc[nH]1)c1cccc(C(F)(F)F)c1 (stereo unspecified) | -2.54%
CC(C)(C)OC(=O)N1CCCc2ccc(NCc3ncc[nH]3)cc21 | -5.99%
CN(CCc1cccs1)C1CCCN(Cc2noc(C3CC3)n2)C1 (stereo unspecified) | -12.5%
Cc1ccc(NCCCNc2nccc(-c3cn(C)nc3C)n2)nc1 | 14.5%
N#Cc1cccc(N2CCC(CO)(CCc3ccccc3)CC2)n1 | -48%
OC(c1ccccn1)C1CCN(Cc2cc3n(n2)CCCNC3)CC1 (stereo unspecified) | 6.89%
COc1ccc(OC)c2c(C)cc(N(C)CCCO)nc12 | 7.17%
CC(C)(C)c1oc(C(N)=O)cc1CN1CCCCC(N)C1 (stereo unspecified) | 5.94%
CC(=O)N1C[C@H](NC(=O)c2csc(C(C)C)c2)[C@@H](C(C)C)C1 | -18.2%
CC(C)(Cn1cnc(-c2ccccc2)c1-c1ccco1)N1CCOCC1 | -38.8%
CC(C)=CCN1CCN(Cc2cc(C)c(O)c(C)c2)CC1CCO (stereo unspecified) | -7.44%
CCNc1ccnc(N2CCN(Cc3ncccc3C)CC2)n1 | -5.59%
Cc1cc2c(N3CCC(N(C)CCc4cnn(C)c4)CC3)ncnc2s1 | 1.38%
N#Cc1cccc(S(=O)(=O)N2CCCCC2CCN2CCCC2)c1 (stereo unspecified) | -123%
CN1CC(c2ccccc2)CC12CCN(C(=O)c1cccnc1)CC2 (stereo unspecified) | 10.2%

SMILES | cytotoxicity at 10 µM
CN(Cc1cc(C2CC2)[nH]n1)C(=O)c1ccccc1C1CCNC1 (stereo unspecified) | 1.89%
O=C(CN1CCCC1)N1CCCC(CNS(=O)(=O)Cc2ccccc2)C1 (stereo unspecified) | -17.9%
CCC(NC(=O)CC1CCN(C(C)C)CC1)c1cn2cccnc2n1 (stereo unspecified) | -11.3%
Cc1csc(CN2CCC(C(=O)O)(n3ccc(-c4ccco4)n3)CC2)n1 | -127%
O=C(NCCC1CN(C2CCCC2)CCO1)c1cc(=O)[nH]c(=O)[nH]1 (stereo unspecified) | 0.0145%
CNC(=O)Cc1ccc(-n2ccnc2-c2ccc(C(=O)O)s2)cc1 | -1.53%
CN(C)C(=O)c1ccc2c(c1)nc(N1CC[C@H](O)C1)n2C | -18.8%
O=C(c1cnc(-c2cccnc2)nc1)N1CCSCC1 | 0.431%
O=C(O)c1cccnc1CN1CCCC1CCc1ccccc1 (stereo unspecified) | 10.9%
Cc1cc(CN(C)C(=O)C(c2cccnc2)N2CCOCC2)n[nH]1 (stereo unspecified) | -52.7%
Cc1nnsc1C(=O)NCc1cccnc1N(C)C | -12.2%
OCCc1ccccc1-n1ccnc1-c1cn(C2CCNCC2)nn1 | 2.39%
CCCN1CCN(C(=O)c2cncnc2C)[C@H]2CS(=O)(=O)C[C@H]21 | 0.145%
Cc1oc(C(C)C)cc1C(=O)N1CCN(c2cnn(C)c(=O)c2)CC1 | 1.27%
CC(C)CN1CCc2[nH]cnc2C12CCN(C(=O)c1cnn(C)c1)CC2 | -4.68%
CCNc1ncc(C(=O)NCCc2csc(CSC)n2)cn1 | -5.63%
c1ccc2sc(N3CCC4(CCCN4Cc4ncc[nH]4)CC3)nc2c1 | 9.3%
N#Cc1ccc(C(=O)N2CCC(c3ncc[nH]3)CC2)cn1 | -3.27%
CCCN1CCN(C(=O)c2cnccn2)[C@H]2CS(=O)(=O)C[C@H]21 | -19.8%
COc1ccccc1OCc1cc(C(=O)N2CCN[C@H](C)C2)n[nH]1 | -9.09%
CCC(=O)NCCc1cc(N2CCN(C(C)=O)CC2)nc(C2CC2)n1 | -0.439%
CN(C)c1ncc(CN2CCC(c3nnsc3S(C)(=O)=O)CC2)cn1 | 4.12%
CNc1cc2c(nn1)CCN(C(=O)c1cccc3c1OCCO3)C2 | -5.13%

SMILES | cytotoxicity at 10 µM
Cc1cc(C)c(CNC(=O)N(C)Cc2ccc3c(c2)OCO3)c(=O)[nH]1 | -5.53%
Cc1cc(C)n(CC2CN(CCOc3ccc(C#N)cc3)CCO2)n1 (stereo unspecified) | -6.31%
CCc1nnc2n1CCN(C(=O)CN(C)C1CC1)C2 | -1.28%
Cc1nc(CN(C)C2CCN(CCC(=O)N3CCOCC3)C2)no1 (stereo unspecified) | -0.945%
Cc1nn(C)c(N2CCOCC2)c1CNCc1ccc(N(C)C)nc1 | -14.4%
c1ccc(-c2cnc(CNC3CCCN(c4cccnn4)C3)o2)cc1 (stereo unspecified) | 0.993%
CCc1nnsc1C(=O)N1CCOC(c2nc(C)n[nH]2)C1 (stereo unspecified) | -6.45%
Cc1nccn1C1CCCN(C(=O)C2=NN(C)C(=O)CC2)C1 (stereo unspecified) | -7.49%
Cc1nc(CNCC2CN(C)CCO2)cs1 (stereo unspecified) | -9.16%
CN(Cc1noc(C2CC2)n1)C1CCN(Cc2nnc(C3CC3)o2)C1 (stereo unspecified) | -5.28%
COc1cccc(Nc2nc(-c3ccncc3)nc3c2CNCC3)c1 | -6.61%
OCC1CCC2(CC1)CN(Cc1ccsc1)Cc1ccccc1O2 (stereo unspecified) | -3.78%
CCn1ncc2c1C(COC)N(C(=O)c1cccs1)CC2 (stereo unspecified) | -112%
c1ccc(NC[C@@H]2CCC[C@@H]3CN(Cc4nccs4)C[C@@H]32)nc1 | -108%
CO[C@@H]1CCN(Cc2ccoc2)C[C@@H]1Cc1ccccc1 | 16.5%
Cc1ccc(N2CC[C@@H]3[C@@H]2CCN3Cc2ccsc2)nn1 | -106%
CN1CCC2(COCc3cnc(N4CCOCC4)nc32)C1 (stereo unspecified) | -6.13%
COCC1CN(C(=O)c2ccoc2)Cc2cnn(CC3CCOCC3)c21 (stereo unspecified) | 2.77%
O=C(c1ccoc1)N1CCCC2(CCC(=O)N2Cc2ccncc2)C1 (stereo unspecified) | -3.55%
